Measurements from publication PMC11649739 (Clinical Pharmacokinetics, 2024).
Several values for one entry are separate records, joined by “and”; a condition that tells them apart may be missing. Identical values can stand only once. Like-named read-outs stand apart in the source and are kept apart here.

Experiments:
[1] = type: in vivo, human; settings: human, plasma, oral; for AUC: Entire AUC; for Cmax: Entire Cmax
Procedure, shortened: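 Ensitrelvir was dosed once daily, 375 mg on day 1 then 125 mg on days 2–5, or 750/250 mg. A population PK model was fitted to 8034 plasma concentrations from 2060 healthy and SARS-CoV-2-infected participants: two-compartment, first-order absorption, with covariates tested on CL/F. Empirical Bayesian estimates from the final model were used to calculate individual exposures for SCORPIO-SR phase III participants.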

SARS-CoV-2 [2] = type: in vivo, human
Procedure, shortened: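 Phase III SCORPIO-SR participants received ensitrelvir or placebo. Dosing was once daily for 5 days, either 375 mg on day 1 then 125 mg on days 2–5, or 750 mg then 250 mg. Day-1 C24 (also Cmax and AUC) came from empirical Bayesian post hoc estimates. For placebo these were set to 0. Exposures were split into quartiles and boxplotted against change from baseline in viral RNA on day 4. Sub-LLOQ RNA values were set to LLOQ.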

[3] = cited from earlier work
cytochrome P450 3A = settings: drug interactions; cited from earlier work
P-glycoprotein = settings: drug interactions; cited from earlier work
[4] = tested on: breast cancer resistance protein; settings: drug interactions; cited from earlier work
SARS-CoV-2 [5] = settings: cited from earlier work
[6] = Mean, 250 mg group: 750 mg on day 1 and 250 mg on days 2–5
[7] = Median, 250 mg group: 750 mg on day 1 and 250 mg on days 2–5
[8] = body weight 35.0 and 156.0 kg vs median
[9] = final model no. 511, body weight 62.6 kg

Q: With `Cn1cnc(Cn2c(=O)[nH]/c(=N\c3cc4cn(C)nc4cc3Cl)n(Cc3cc(F)c(F)cc3F)c2=O)n1` [ensitrelvir] as the compound, how does the concentration at 24 h ([1]; C24_d1, Median, 250 mg group: 750 mg on day 1 and 250 mg on days 2–5, 24 h postdose on day 1) read?
A: 34200 ng/mL

Q: What about the concentration at 24 h ([1]; C24_d1, Minimum, 125 mg group: 375 mg on day 1 and 125 mg on days 2–5, 24 h postdose on day 1) of the same compound?
A: 8430 ng/mL

Q: What about the concentration at 24 h ([1]; C24_d1, Minimum, 250 mg group: 750 mg on day 1 and 250 mg on days 2–5, 24 h postdose on day 1) of the same compound?
A: 19400 ng/mL

Q: And the concentration at 24 h ([1]; C24_d5, Maximum, 125 mg group: 375 mg on day 1 and 125 mg on days 2–5, 24 h postdose on day 5)?
A: 35200 ng/mL

Q: And the concentration at 24 h ([1]; C24_d5, Maximum, 250 mg group: 750 mg on day 1 and 250 mg on days 2–5, 24 h postdose on day 5)?
A: 80900 ng/mL

Q: And the concentration at 24 h ([1]; C24_d5, Mean, 125 mg group: 375 mg on day 1 and 125 mg on days 2–5, 24 h postdose on day 5)?
A: 19500 ng/mL

Q: And the concentration at 24 h ([1]; C24_d5, Mean, 250 mg group: 750 mg on day 1 and 250 mg on days 2–5, 24 h postdose on day 5)?
A: 41800 ng/mL

Q: What about the concentration at 24 h ([1]; C24_d5, Median, 125 mg group: 375 mg on day 1 and 125 mg on days 2–5, 24 h postdose on day 5) of the same compound?
A: 19200 ng/mL

Q: And the concentration at 24 h ([1]; C24_d5, Median, 250 mg group: 750 mg on day 1 and 250 mg on days 2–5, 24 h postdose on day 5)?
A: 40800 ng/mL

Q: And the concentration at 24 h ([1]; C24_d5, Minimum, 125 mg group: 375 mg on day 1 and 125 mg on days 2–5, 24 h postdose on day 5)?
A: 10500 ng/mL

Q: What about the concentration at 24 h ([1]; C24_d5, Minimum, 250 mg group: 750 mg on day 1 and 250 mg on days 2–5, 24 h postdose on day 5) of the same compound?
A: 24300 ng/mL

Q: What about the AUC ([1]; Mean, 125 mg group: 375 mg on day 1 and 125 mg on days 2–5) of the same compound?
A: 2570 µg·h/mL

Q: And the AUC [1, 6]?
A: 5430 µg·h/mL

Q: What about the AUC ([1]; Median, 125 mg group: 375 mg on day 1 and 125 mg on days 2–5) of the same compound?
A: 2530 µg·h/mL

Q: What about the AUC [1, 7] of the same compound?
A: 5320 µg·h/mL

Q: And the Cmax [1, 6]?
A: 56400 ng/mL

Q: What about the Cmax [1, 7] of the same compound?
A: 55100 ng/mL

Q: And the “antiviral effects between the 375/125 mg and 750/250 mg doses” value (SARS-CoV-2 [2]; C24 on day 1 between 8.43 and 61.0 μg/mL)?
A: did not differ

Q: And the “virus RNA decrease across exposure categories (C24 on day 1 quartiles)” value (SARS-CoV-2 [2]; day 4, within the exposure range evaluated, phase III of SCORPIO-SR)?
A: decreased to a similar extent in all categories

Q: And the “change from baseline in the amount of SARS-CoV-2 viral RNA on day 4, versus placebo” value (SARS-CoV-2 [2]; ensitrelvir dosing groups, phase III of SCORPIO-SR)?
A: lower in the ensitrelvir dosing group than in the placebo group

Q: What about the “Interindividual variability of CL/F” value (base model) of the same compound?
A: 28.9%

Q: And the “Interindividual variability of Ka” value (base model)?
A: 88.1%

Q: What about the “Interindividual variability of Vc/F” value (base model) of the same compound?
A: 23.2%

Q: And the “range of the ratios of the minimum and maximum values to the median of BW for AUC” value [8]?
A: 0.623–1.353

Q: What about the “range of the ratios of the minimum and maximum values to the median of BW for Cmax” value [8] of the same compound?
A: 0.410–1.741

Q: And the “Interindividual variability of CL/F, Estimate (95% CI)” value (final model no. 511)?
A: 21.3% and 21.3 (19.7–22.8) %

Q: What about the “Interindividual variability of Ka, Estimate (95% CI)” value (final model no. 511) of the same compound?
A: 72.9% and 72.9 (64.3–80.6) %

Q: What about the “Interindividual variability of Vc/F, Estimate (95% CI)” value (final model no. 511) of the same compound?
A: 14.7% and 14.7 (12.8–16.3) %

Q: And the “Intraindividual variability: additive residual error, Estimate (95% CI)” value (final model no. 511)?
A: 0.0317 (0.0224–0.0410) µg/mL

Q: And the “Intraindividual variability: proportional residual error, Estimate (95% CI)” value (final model no. 511)?
A: 19.9 (18.5–21.3) %

Q: What about the “Q/F, Estimate (95% CI)” value (final model no. 511) of the same compound?
A: 0.539 (0.321–0.757) L/h

Q: And the “Vp/F, Estimate (95% CI)” value (final model no. 511)?
A: 2.50 (1.80–3.20) L

Q: What about the “CL/F, Estimate (95% CI)” value [9] of the same compound?
A: 0.211 (0.208–0.214) L/h

Q: What about the “Vc/F, Estimate (95% CI)” value [9] of the same compound?
A: 14.7 (13.9–15.5) L

Q: What about the “Additive residual error, Bootstrap estimate Median (95% CI)” value (final model no. 511, bootstrap) of the same compound?
A: 0.0331 (0.00945–0.0570) µg/mL

Q: And the “CL/F, Bootstrap estimate Median (95% CI)” value (final model no. 511, bootstrap)?
A: 0.211 (0.207–0.214) L/h

Q: And the “Effect of body weight on Vc/F, Bootstrap estimate Median (95% CI)” value (final model no. 511, bootstrap)?
A: 1.04 (0.959–1.11)

Q: And the “Effect of food on Ka, Bootstrap estimate Median (95% CI)” value (final model no. 511, bootstrap)?
A: 0.599 (0.447–1.00)

Q: What about the “Effect of formulation on Ka, Bootstrap estimate Median (95% CI)” value (final model no. 511, bootstrap) of the same compound?
A: 0.367 (0.280–0.469)

Q: What about the “Interindividual variability of CL/F, Bootstrap estimate Median (95% CI)” value (final model no. 511, bootstrap) of the same compound?
A: 21.3 (20.0–23.0) %

Q: And the “Interindividual variability of Ka, Bootstrap estimate Median (95% CI)” value (final model no. 511, bootstrap)?
A: 72.1 (64.4–80.4) %

Q: And the “Interindividual variability of Vc/F, Bootstrap estimate Median (95% CI)” value (final model no. 511, bootstrap)?
A: 14.6 (12.7–16.5) %

Q: What about the “Ka, Bootstrap estimate Median (95% CI)” value (final model no. 511, bootstrap) of the same compound?
A: 1.50 (1.23–1.80) 1/h

Q: And the “Proportional residual error, Bootstrap estimate Median (95% CI)” value (final model no. 511, bootstrap)?
A: 19.8 (18.6–21.2) %

Q: What about the “Q/F, Bootstrap estimate Median (95% CI)” value (final model no. 511, bootstrap) of the same compound?
A: 0.534 (0.331–0.823) L/h

Q: And the “Vc/F, Bootstrap estimate Median (95% CI)” value (final model no. 511, bootstrap)?
A: 14.8 (13.9–15.5) L

Q: What about the “Vp/F, Bootstrap estimate Median (95% CI)” value (final model no. 511, bootstrap) of the same compound?
A: 2.49 (1.74–3.26) L

Q: And the “Effect of formulation on Ka, Estimate (95% CI)” value (final model no. 511, multiplier, tablet vs suspension)?
A: 0.362 (0.262–0.462)

Q: What about the “Effect of body weight on Vc/F, Estimate (95% CI)” value (final model no. 511, power exponent on body weight/62.6) of the same compound?
A: 1.04 (0.960–1.12)

Q: What about the “Ka, Estimate (95% CI)” value (final model no. 511, typical value (suspension, not within 2 h after a meal)) of the same compound?
A: 1.50 (1.25–1.75) 1/h

Q: What about the “effect of food intake on pharmacokinetic profiles” value [3] of the same compound?
A: not substantially affected

Q: And the “recovered in the urine as unchanged ensitrelvir” value ([3]; dose groups ranging from 20 to 1000 mg)?
A: 12.9–21.8%

Q: And the “effect of fed state on Cmax” value ([3]; fed state with a high-fat/high-calorie meal vs fasted, phase I study)?
A: not affected

Q: What about the “pharmacokinetic profiles among various populations” value ([3]; including healthy white participants) of the same compound?
A: not meaningfully different

Q: What about the “terminal elimination half-life (t½,z)” value ([3]; single administration) of the same compound?
A: 42.2 to 48.1 h

Q: What about the “increase of Cmax and AUC0–inf with dose” value ([3]; single oral administration, 20 to 2000 mg, fasted state) of the same compound?
A: almost dose-proportional

Q: What about the “time at which maximum plasma concentration is reached” value ([3]; single oral administration) of the same compound?
A: around 2.50 h

Q: What about the “inhibition of cytochrome P450 3A” value (cytochrome P450 3A) of the same compound?
A: inhibits

Q: What about the “inhibition of P-glycoprotein” value (P-glycoprotein) of the same compound?
A: inhibits

Q: And the “inhibition of breast cancer resistance protein” value [4]?
A: inhibits

Q: And the “time to five COVID-19 symptoms” value (SARS-CoV-2 [5]; 125-mg group, phase III of SCORPIO-SR)?
A: 167.9 h

Q: And the “clearance of SARS-CoV-2” value (SARS-CoV-2 [5]; both dose groups 375/125 mg and 750/250 mg)?
A: rapid clearance of SARS-CoV-2
